Activity, IC50 and inhibition data for 1 molecule are collected here from ChEMBL document CHEMBL4334471, “Discovery of 1,8-disubstituted-[1,2,3]triazolo[4,5-c]quinoline derivatives as a new class of Hippo signaling pathway inhibitors” (Bioorg Med Chem Lett, 2019).

Test [1] has as its system Angiopoietin-1 receptor (Homo sapiens), Q02763 [Q939H,Q940H,R849W]. In words: Inhibition of recombinant human TIE2 Q939H/Q940H/R849W mutant (771 to end residues) assessed as residual activity at 10 uM using EFPIYDFLPAKKK as substrate incubated for 40 mins in presence of [gamma33P]ATP by scintillation counting based radiometry assay relative to control.
The test system of test [2] is Receptor-type tyrosine-protein kinase FLT3 (Homo sapiens), P36888 [D835Y]. As to the kind of experiment: Inhibition of recombinant human FLT3 D835Y mutant (564 to end residues) assessed as residual activity at 10 uM using EAIYAAPFAKKK as substrate at 40 mins in presence of [gamma-33ATP] by scintillation counting based radiometry assay relative to control.
The test system of test [3] is TGF-beta receptor type-1 (Homo sapiens), P36897 [T204D]. In words: Inhibition of recombinant human TGFBR1 T204D mutant (200 to end residues) assessed as residual activity at 10 uM using casein as substrate incubated for 40 mins in presence of [gamma33P]ATP by scintillation counting based radiometry assay relative to control.
Chain of TGF-beta receptor type-1 (Homo sapiens), P36897 [T204D] (P36897 whole entry T204D): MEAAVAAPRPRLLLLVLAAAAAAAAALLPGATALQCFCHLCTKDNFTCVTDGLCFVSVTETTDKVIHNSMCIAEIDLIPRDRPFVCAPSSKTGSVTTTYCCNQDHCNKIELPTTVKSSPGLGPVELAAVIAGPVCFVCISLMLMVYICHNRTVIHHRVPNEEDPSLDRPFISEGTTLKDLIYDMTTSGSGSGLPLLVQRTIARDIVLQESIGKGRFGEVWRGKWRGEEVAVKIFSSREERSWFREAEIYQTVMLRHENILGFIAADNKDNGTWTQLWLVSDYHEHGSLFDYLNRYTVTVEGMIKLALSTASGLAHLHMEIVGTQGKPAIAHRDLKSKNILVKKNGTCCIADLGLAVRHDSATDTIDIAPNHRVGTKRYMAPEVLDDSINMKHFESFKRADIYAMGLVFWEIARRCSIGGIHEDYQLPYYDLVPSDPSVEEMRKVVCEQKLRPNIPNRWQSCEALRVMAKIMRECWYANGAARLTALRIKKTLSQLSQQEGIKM
Test [4] concerns PI3-kinase p110-alpha/p85-alpha (Homo sapiens), P27986+P42336 [E545K]. In words: Inhibition of recombinant full-length human PI3K p110/p85 E545K mutant assessed as residual activity at 10 uM using phosphatidylinositol-4, 5-bisphosphate as substrate incubated for 40 mins in presence of [gamma33P]ATP by scintillation counting based radiometry assay relative to control.
In test [5] the target is Casein kinase I isoform epsilon (Homo sapiens) (UniProt P49674). As to the kind of experiment: Inhibition of recombinant human CK1epsilon assessed as residual activity at 10 uM using KRRRALS(p)VASLPGL as substrate incubated for 120 mins in presence of [gamma-33ATP] by scintillation counting based radiometry assay relative to control.
Chain of Casein kinase I isoform epsilon (Homo sapiens) (P49674 whole entry, looked up, canonical isoform): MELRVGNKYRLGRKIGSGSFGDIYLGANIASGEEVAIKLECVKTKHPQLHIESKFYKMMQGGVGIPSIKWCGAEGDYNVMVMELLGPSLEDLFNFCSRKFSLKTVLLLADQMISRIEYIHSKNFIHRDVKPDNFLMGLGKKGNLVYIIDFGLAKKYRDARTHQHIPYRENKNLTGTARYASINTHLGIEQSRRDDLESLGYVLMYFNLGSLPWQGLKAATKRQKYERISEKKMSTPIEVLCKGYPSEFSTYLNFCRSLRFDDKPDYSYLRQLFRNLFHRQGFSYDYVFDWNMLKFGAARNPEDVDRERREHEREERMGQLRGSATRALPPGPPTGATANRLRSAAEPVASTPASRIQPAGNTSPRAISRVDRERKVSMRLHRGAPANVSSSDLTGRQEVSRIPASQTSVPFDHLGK
The target of test [6] is Bone morphogenetic protein receptor type-1B (Homo sapiens) (UniProt O00238). In words: Inhibition of human ALK6 (148 to end residues) assessed as residual activity at 10 uM using casein as substrate incubated for 40 mins in presence of [gamma-33ATP] by scintillation counting based radiometry assay relative to control.
Chain of Bone morphogenetic protein receptor type-1B (Homo sapiens) (O00238 whole entry): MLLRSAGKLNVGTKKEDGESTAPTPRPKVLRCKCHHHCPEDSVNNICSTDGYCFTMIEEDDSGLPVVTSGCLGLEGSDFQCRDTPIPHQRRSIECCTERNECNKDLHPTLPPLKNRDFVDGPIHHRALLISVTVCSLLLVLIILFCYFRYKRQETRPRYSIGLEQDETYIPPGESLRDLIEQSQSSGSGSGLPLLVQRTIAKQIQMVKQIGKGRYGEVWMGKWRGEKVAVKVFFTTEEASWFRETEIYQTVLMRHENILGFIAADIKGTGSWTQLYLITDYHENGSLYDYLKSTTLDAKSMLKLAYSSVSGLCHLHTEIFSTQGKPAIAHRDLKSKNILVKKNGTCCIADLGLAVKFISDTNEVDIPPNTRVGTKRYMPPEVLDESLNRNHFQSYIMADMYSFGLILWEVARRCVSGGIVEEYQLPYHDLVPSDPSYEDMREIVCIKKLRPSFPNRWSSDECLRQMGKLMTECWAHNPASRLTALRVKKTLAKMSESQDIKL
Test [7] concerns Eukaryotic elongation factor 2 kinase (Homo sapiens), O00418 [H23R]. In words: Inhibition of recombinant human eEF-2K H23R mutant (2 to end residues) assessed as residual activity at 10 uM using RKKFGESEKTKTK as substrate at 40 mins in presence of [gamma-33ATP] by scintillation counting based radiometry assay relative to control.
Test [8] has as its target Serine/threonine-protein kinase 3 (Homo sapiens, UniProt Q13188). In words: Inhibition of recombinant human MST2 (2 to end residues) assessed as residual activity using myelin basic protein as substrate measured after 40 mins in presence of [gamma33P]ATP by scintillation counting based radiometry assay.
Test [9] deals with Calcium/calmodulin-dependent protein kinase type 1 (Homo sapiens) (UniProt Q14012). As to the kind of experiment: Inhibition of recombinant human CaMKIalpha (2 to end residues) assessed as residual activity at 10 uM using […] incubated for 40 mins in presence of [gamma-33ATP] by scintillation counting based radiometry assay relative to control.
Chain of Calcium/calmodulin-dependent protein kinase type 1 (Homo sapiens) (Q14012 whole entry, looked up): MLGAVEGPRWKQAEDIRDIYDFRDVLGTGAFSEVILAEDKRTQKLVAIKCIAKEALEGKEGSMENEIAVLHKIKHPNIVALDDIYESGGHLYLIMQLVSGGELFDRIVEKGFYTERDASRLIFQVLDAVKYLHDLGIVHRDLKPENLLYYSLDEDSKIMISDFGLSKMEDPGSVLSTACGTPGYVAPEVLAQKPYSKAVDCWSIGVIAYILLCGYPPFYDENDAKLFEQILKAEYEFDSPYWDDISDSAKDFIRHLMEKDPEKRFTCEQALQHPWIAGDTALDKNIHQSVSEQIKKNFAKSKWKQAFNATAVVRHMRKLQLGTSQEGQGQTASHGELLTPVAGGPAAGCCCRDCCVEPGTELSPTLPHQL
Test [10] concerns the target Testis-specific serine/threonine-protein kinase 3 (Homo sapiens) (UniProt Q96PN8). As to the kind of experiment: Inhibition of recombinant full-length human TSSK3 assessed as residual activity at 10 uM using AMARAASAAALARRR as substrate incubated for 40 mins in presence of [gamma33P]ATP by scintillation counting based radiometry assay relative to control.
Test [11] concerns the target Serine/threonine-protein kinase haspin (Homo sapiens) (UniProt Q8TF76). As to the kind of experiment: Inhibition of human Haspin (471 to end residues ) assessed as residual activity at 10 uM using RARTLSFAEPG as substrate after 40 mins by [gamma-33ATP] radiometric assay relative to control.
Test [12] relates to Glycogen synthase kinase-3 alpha (Homo sapiens), P49840 [UNDEFINED MUTATION]. In words: Inhibition of human GSK-3alpha S449A mutant (2 to end residues) assessed as residual activity at 10 uM using phospho GS2 peptide as substrate after 40 mins by [gamma-33ATP] radiometric assay.
Chain of Glycogen synthase kinase-3 alpha (Homo sapiens), P49840 [UNDEFINED MUTATION] (P49840 whole entry, looked up, stated change not applied): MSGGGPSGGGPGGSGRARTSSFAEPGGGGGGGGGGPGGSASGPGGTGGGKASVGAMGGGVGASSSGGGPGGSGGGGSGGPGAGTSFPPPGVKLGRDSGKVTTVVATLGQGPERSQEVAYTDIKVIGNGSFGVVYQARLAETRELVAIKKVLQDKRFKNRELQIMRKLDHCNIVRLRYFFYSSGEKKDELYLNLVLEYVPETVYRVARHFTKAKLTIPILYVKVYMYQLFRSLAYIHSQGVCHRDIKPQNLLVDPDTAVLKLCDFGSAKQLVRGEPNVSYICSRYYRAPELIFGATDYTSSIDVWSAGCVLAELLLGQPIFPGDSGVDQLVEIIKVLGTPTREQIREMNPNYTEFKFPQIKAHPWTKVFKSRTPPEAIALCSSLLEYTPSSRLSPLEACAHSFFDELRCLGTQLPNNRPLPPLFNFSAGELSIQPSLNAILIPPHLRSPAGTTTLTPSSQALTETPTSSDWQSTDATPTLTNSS
The test system of test [13] is PI3-kinase p110-alpha/p85-alpha (Homo sapiens), P27986+P42336 [E542K]. As to the kind of experiment: Inhibition of recombinant full-length human PI3K p110/p85 E542K mutant assessed as residual activity at 10 uM using phosphatidylinositol-4, 5-bisphosphate as substrate incubated for 40 mins in presence of [gamma33P]ATP by scintillation counting based radiometry assay relative to control.

The target of test [14] is Protein kinase C iota type (Homo sapiens) (UniProt P41743). In words: Inhibition of recombinant full-length human PKCiota assessed as residual activity at 10 uM using ERMRPRKRQGSVRRRV as substrate incubated for 40 mins in presence of [gamma33P]ATP by scintillation counting based radiometry assay relative to control.
Another test is filed under the species Homo sapiens. In words: Inhibition of recombinant human Plk4 S34T mutant (1 to 273 residues) assessed as residual activity at 10 uM using casein as substrate incubated for 40 mins in presence of [gamma33P]ATP by scintillation counting based radiometry assay relative to control.
Test [15] concerns the target Myosin-IIIb (Homo sapiens) (UniProt Q8WXR4). As to the kind of experiment: Inhibition of recombinant human MYO3B (1 to 306 residues) assessed as residual activity at 10 uM using RLGRDKYKTLRQI as substrate measured after 40 mins in presence of [gamma33P]ATP by scintillation counting based radiometry assay relative to control.
Test [16] addresses Serine/threonine-protein kinase 17B (Homo sapiens) (UniProt O94768). As to the kind of experiment: Inhibition of recombinant human DRAK2 assessed as residual activity at 10 uM using KKRPQRRYSNVF as substrate at 120 mins in presence of [gamma-33ATP] by scintillation counting based radiometry assay relative to control.
For the next test, the system named is A549. In words: Inhibition of hippo signalling protein in human A549 cells assessed as increase in CTGF mRNA expression level incubated for 24 hrs by qRT-PCR analysis. It is filed as cell-based. The procedure, abridged:
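A549-CTGF cells were exposed to compound or 0.1% DMSO for 24 h before total RNA extraction. Endogenous CTGF mRNA was quantified by real-time PCR. Data were mean ± SEM (n=4) and compared by Student's t-test.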
On the technique in general: Real-time PCR tracks product formation cycle by cycle.

Test [17] deals with Casein kinase II subunit alpha' (Homo sapiens) (UniProt P19784). In words: Inhibition of recombinant full length human CK2alpha2 assessed as residual activity at 10 uM using RRRDDDSDDD as substrate incubated 40 mins in presence of [gamma-33ATP] by scintillation counting based radiometry assay relative to control.
Chain of Casein kinase II subunit alpha' (Homo sapiens) (P19784 whole entry, looked up, the tested form may be a part): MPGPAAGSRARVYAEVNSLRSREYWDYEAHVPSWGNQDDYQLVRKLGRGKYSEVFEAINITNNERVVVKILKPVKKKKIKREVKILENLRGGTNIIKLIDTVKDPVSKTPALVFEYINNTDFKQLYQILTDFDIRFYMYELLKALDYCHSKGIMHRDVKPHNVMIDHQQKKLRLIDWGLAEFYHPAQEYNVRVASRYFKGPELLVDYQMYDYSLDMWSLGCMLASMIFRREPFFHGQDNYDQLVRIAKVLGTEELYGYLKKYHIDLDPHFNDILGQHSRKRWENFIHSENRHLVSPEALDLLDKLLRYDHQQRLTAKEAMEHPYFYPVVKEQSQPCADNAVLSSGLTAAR
The target in test [18] is Ephrin type-A receptor 5 (Homo sapiens) (UniProt P54756). In words: Inhibition of recombinant human EphA5 (655to 956 residues) assessed as residual activity at 10 uM using poly(Glu, Tyr) 4:1 as substrate at 40 mins in presence of [gamma-33ATP] by scintillation counting based radiometry assay relative to control.

Chain of Myosin-IIIb (Homo sapiens) (Q8WXR4 whole entry, the tested form may be a part): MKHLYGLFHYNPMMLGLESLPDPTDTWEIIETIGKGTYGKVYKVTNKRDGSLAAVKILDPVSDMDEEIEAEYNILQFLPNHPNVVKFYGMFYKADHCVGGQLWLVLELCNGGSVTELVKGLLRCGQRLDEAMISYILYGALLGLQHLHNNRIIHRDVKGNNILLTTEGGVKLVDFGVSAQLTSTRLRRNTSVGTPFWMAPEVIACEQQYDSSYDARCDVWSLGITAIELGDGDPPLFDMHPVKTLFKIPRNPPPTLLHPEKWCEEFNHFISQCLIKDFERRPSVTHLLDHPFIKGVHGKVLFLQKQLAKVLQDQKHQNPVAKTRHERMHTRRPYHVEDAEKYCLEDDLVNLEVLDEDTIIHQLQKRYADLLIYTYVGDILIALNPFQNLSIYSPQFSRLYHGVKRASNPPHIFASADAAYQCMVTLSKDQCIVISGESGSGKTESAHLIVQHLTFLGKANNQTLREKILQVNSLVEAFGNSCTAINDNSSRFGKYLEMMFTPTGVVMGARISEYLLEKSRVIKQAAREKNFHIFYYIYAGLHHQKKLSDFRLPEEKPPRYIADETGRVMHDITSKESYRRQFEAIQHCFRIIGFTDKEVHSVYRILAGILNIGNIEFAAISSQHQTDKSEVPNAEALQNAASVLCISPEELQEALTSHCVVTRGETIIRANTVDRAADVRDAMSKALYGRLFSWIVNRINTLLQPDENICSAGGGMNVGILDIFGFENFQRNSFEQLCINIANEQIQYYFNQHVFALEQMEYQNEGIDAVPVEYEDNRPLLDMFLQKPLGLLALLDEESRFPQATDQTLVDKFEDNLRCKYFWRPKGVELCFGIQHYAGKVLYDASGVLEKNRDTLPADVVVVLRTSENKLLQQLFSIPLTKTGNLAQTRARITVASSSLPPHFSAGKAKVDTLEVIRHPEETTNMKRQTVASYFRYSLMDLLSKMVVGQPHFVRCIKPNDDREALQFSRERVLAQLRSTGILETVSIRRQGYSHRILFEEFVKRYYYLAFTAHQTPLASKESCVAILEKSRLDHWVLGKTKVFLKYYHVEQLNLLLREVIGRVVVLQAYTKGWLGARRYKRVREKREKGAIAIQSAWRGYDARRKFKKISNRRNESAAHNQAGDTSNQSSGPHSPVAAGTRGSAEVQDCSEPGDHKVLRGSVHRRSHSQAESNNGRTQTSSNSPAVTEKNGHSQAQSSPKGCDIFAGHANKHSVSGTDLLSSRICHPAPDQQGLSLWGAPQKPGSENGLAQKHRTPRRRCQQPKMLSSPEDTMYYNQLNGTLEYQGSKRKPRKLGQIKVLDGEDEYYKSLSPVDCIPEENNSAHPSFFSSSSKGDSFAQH
Chain of Serine/threonine-protein kinase haspin (Homo sapiens) (Q8TF76 whole entry): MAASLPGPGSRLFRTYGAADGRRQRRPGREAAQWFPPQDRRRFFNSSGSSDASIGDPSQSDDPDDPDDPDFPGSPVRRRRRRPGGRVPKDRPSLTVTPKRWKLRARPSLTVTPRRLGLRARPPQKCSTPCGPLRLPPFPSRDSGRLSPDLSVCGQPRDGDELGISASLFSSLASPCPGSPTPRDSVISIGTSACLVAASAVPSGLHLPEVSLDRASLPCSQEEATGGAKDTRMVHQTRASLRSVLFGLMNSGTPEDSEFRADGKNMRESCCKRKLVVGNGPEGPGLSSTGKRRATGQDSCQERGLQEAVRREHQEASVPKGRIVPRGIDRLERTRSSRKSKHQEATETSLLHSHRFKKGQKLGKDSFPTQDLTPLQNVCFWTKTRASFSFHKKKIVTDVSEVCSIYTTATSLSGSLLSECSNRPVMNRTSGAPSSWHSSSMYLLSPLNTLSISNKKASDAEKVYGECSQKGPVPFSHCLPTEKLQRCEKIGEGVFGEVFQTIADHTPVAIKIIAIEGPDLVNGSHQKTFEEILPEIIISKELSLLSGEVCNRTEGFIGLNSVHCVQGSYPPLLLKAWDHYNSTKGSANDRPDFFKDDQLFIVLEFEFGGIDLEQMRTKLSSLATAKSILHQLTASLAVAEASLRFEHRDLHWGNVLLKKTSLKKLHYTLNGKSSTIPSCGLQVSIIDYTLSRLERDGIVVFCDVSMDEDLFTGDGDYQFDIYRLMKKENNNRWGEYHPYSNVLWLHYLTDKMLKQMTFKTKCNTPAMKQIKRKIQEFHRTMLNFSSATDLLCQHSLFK

As a reminder, the IC50 is the concentration that inhibits the measured activity by half. `C[C@@H](c1ccccc1)n1nnc2cnc3ccc(-c4cnc5[nH]ccc5c4)cc3c21`: the Activity is 103% in test [1]; 42% in test [2]; 97% in test [3]; 2% in test [4]; 32% in test [5]; 93% in [6]. Also, the Activity in [7] amounted to 129%; in [9] it was 28%; in [10] it was 64%; in test [11], 51%; in [12], 79%; in test [13], 8%. Besides, the Activity in test [14] was 81%; in the test listed under Homo sapiens, 82%; in test [15], 73%; in test [16], 64%; in [17] it was 83%; in [18] it was 102%. Besides, in test [8], the IC50 was greater than 10 µM. The inhibition entry in the test on A549 is “Dose-dependent effect”.
